Assay results taken from ChEMBL document CHEMBL4414574, “Structure-Based Discovery and Development of a Series of Potent and Selective Bromodomain and Extra-Terminal Protein Inhibitors” (J Med Chem, 2019).
Calls of active or inactive are those of the source. The calls are words filed in the database; no cut-off is given here.

What was measured:
[1] = Half life in ICR mouse brain at 50 mg/kg, po administered via gavage measured after 0.25 to 24 hrs by UPLC/MS analysis; format: ADME, organism-based
Procedure, shortened: (§1)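 Male ICR mice dosed orally in 1% DMSO/0.5% HPMC vehicle; plasma or brain drug levels used to derive Tmax, Cmax, AUC0-t, AUC0-inf and T1/2.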

[2] = Drug uptake in plasma of Balb/c nude mouse xenografted with human MV4-11 cells at 10 to 50 mg/kg, po measured after 1 to 8 hrs; format: ADME, organism-based; details: in vivo
Procedure, shortened: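 MV4-11 xenografts in BALB/c nude mice given oral compound; drug concentrations in plasma and tumor tissue measured at 1 h and 8 h after dosing.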

[3] = AUC (0 to t) in dog plasma at 3 mg/kg, po; format: ADME, organism-based, Canis lupus familiaris
Procedure, shortened: (§2)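 Compound was given orally or intravenously in 1% DMSO/0.5% HPMC vehicle. Concentrations in plasma, or in brain where stated, gave Tmax, Cmax, T1/2, AUC0-t and AUC0-inf.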

[4] = biological target: Histone acetyltransferase p300 (Homo sapiens) (UniProt Q09472); assay: Binding affinity to human partial length EP300 (A1040 to G1161 residues) expressed in Escherichia coli BL21 cells assessed as residual binding level at 1 uM measured after 1 hr by quantitative PCR based BROMOscan assay relative to control
Chain of Histone acetyltransferase p300 (Homo sapiens) (Q09472 whole entry, the tested form may be a part): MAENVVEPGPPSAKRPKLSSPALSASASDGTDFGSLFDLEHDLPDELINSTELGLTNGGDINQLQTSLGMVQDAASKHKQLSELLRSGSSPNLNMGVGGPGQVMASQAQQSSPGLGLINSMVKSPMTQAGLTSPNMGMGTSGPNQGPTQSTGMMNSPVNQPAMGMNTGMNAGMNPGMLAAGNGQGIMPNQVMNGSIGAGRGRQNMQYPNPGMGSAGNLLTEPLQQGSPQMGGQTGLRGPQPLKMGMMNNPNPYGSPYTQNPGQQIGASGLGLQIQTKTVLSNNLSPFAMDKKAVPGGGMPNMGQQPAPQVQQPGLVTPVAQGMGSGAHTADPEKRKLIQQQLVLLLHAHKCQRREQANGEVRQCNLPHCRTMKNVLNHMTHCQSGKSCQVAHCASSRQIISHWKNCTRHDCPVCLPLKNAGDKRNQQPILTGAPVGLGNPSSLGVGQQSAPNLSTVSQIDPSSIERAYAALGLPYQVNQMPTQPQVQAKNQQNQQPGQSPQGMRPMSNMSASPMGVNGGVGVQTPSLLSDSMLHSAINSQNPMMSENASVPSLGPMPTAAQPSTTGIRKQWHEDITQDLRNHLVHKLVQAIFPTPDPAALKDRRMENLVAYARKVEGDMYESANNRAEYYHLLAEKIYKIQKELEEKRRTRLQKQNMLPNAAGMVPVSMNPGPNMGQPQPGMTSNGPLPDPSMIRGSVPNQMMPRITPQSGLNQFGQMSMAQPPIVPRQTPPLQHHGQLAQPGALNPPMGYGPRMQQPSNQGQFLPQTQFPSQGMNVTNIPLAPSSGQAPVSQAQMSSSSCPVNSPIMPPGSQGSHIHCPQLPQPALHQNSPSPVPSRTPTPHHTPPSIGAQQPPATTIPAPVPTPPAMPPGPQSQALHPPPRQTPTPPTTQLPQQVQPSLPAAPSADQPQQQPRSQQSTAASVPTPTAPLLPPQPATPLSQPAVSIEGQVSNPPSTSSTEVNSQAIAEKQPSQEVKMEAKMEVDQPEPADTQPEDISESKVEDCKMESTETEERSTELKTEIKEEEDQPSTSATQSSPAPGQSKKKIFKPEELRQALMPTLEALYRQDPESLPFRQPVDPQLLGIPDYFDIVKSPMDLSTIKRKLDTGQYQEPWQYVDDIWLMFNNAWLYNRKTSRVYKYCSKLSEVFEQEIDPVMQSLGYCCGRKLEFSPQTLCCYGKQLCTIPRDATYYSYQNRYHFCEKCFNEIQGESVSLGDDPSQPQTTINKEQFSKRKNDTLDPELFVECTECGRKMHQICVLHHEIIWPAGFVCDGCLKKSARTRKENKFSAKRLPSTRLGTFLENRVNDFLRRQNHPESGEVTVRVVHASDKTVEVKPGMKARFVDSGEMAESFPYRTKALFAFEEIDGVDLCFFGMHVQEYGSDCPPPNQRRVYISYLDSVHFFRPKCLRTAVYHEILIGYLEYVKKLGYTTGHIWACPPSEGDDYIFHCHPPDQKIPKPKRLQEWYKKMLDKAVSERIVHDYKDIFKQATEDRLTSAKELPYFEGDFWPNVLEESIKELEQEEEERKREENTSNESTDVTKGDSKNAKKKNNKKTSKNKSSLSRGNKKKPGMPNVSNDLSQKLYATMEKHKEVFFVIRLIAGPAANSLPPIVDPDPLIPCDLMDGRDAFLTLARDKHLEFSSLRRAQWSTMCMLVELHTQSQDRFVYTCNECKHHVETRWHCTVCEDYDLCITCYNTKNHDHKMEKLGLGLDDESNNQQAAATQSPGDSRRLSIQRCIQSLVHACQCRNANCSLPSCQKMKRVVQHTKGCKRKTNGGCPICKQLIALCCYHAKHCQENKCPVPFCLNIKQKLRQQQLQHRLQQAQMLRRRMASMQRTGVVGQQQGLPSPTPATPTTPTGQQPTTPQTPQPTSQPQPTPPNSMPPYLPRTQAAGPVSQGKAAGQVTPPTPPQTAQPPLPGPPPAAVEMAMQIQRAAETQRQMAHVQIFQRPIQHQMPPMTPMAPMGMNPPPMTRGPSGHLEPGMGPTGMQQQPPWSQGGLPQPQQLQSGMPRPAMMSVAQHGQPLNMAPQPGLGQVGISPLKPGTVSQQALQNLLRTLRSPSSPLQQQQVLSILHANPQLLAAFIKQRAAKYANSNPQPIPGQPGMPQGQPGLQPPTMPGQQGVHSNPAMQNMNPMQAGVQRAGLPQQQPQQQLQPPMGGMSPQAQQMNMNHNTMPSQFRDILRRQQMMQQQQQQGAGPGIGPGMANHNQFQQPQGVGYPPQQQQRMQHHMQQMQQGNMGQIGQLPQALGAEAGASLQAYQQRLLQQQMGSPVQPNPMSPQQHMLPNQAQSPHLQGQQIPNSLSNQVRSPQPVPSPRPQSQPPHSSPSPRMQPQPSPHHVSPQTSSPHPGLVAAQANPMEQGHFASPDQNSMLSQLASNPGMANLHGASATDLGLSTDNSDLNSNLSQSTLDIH
Procedure, shortened: (§3)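 A BROMOScan competition-binding panel of 32 bromodomains was run at a single 1 μM compound concentration. Results are primary-screen 'Percent Control', where lower values indicate stronger binding.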

[5] = biological target: Serine/threonine-protein kinase PLK1 (Homo sapiens) (UniProt P53350); assay: Inhibition of full-length recombinant human His-tagged PLK1 expressed in baculovirus expression system at 10 uM using Ser/Thr 16 Peptide as substrate after 60 mins by Z-LYTE assay relative to control
[6] = Cmax in ICR mouse plasma at 50 mg/kg, po administered via gavage measured after 0.25 to 24 hrs by UPLC/MS analysis; format: ADME, organism-based; parameters: dose 50 mg/kg, route oral; procedure, shortened: as §1
[7] = AUC (0 to t) in rat plasma at 10 mg/kg, po; format: ADME, organism-based; procedure, shortened: as §2
[8] = AUC (0 to t) in rat plasma at 50 mg/kg, po; format: ADME, organism-based; procedure, shortened: as §2
Peregrin (Homo sapiens) = Peregrin (Homo sapiens) (UniProt P55201); assay: Binding affinity to human partial length BRPF1 (E627 to G740 residues) expressed in Escherichia coli BL21 cells assessed as residual binding level at 1 uM measured after 1 hr by quantitative PCR based BROMOscan assay relative to control; procedure, shortened: as §3
Chain of Peregrin (Homo sapiens) (P55201 whole entry, the tested form may be a part): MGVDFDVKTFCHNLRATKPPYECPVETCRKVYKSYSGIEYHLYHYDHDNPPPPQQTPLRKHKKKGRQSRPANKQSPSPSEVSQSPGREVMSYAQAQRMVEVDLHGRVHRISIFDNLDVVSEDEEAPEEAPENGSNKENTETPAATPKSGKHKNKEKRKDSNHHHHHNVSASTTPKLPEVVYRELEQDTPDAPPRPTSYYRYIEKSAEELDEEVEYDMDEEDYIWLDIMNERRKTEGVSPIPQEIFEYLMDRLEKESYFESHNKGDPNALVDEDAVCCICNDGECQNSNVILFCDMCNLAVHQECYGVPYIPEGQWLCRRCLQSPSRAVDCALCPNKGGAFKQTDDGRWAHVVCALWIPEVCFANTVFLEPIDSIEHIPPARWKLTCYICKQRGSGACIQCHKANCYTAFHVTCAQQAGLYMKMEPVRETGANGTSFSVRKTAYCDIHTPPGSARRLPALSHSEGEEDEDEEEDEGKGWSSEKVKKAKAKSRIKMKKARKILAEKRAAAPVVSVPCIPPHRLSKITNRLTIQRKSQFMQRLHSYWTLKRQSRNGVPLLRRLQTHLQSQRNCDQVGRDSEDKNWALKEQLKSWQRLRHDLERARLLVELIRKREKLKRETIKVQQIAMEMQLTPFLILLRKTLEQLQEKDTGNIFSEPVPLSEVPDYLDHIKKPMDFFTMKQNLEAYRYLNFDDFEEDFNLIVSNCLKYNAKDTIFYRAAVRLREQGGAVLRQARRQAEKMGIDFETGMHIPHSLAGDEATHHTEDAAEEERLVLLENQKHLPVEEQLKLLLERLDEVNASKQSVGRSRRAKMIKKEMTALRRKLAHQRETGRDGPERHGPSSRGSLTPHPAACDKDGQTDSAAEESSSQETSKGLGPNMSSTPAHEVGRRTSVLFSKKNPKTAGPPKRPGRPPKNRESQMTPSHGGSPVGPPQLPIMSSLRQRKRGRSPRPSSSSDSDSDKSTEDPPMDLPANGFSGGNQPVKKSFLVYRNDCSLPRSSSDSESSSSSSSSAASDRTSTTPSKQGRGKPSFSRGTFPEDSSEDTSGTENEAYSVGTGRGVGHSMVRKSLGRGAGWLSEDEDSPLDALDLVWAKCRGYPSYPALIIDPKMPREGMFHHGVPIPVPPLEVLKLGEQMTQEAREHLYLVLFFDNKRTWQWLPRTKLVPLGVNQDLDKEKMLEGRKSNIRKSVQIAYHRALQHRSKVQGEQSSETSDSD

[9] = Half life in rat plasma at 50 mg/kg, po; format: ADME, organism-based
[10] = Bioavailability in dog at 1 mg/kg, iv; format: ADME, organism-based, Canis lupus familiaris; details: in vivo
[11] = AUC (0 to infinity) in rat plasma at 10 mg/kg, po; format: ADME, organism-based; parameters: dose 10 mg/kg, route oral, time infinity; procedure, shortened: as §2
[12] = biological target: ATPase family AAA domain-containing protein 2B (Homo sapiens) (UniProt Q9ULI0); assay: Binding affinity to human partial length ATAD2B (Q955 to R1082 residues) expressed in Escherichia coli BL21 cells assessed as residual binding level at 1 uM measured after 1 hr by quantitative PCR based BROMOscan assay relative to control; procedure, shortened: as §3
Chain of ATPase family AAA domain-containing protein 2B (Homo sapiens) (Q9ULI0 whole entry, the tested form may be a part): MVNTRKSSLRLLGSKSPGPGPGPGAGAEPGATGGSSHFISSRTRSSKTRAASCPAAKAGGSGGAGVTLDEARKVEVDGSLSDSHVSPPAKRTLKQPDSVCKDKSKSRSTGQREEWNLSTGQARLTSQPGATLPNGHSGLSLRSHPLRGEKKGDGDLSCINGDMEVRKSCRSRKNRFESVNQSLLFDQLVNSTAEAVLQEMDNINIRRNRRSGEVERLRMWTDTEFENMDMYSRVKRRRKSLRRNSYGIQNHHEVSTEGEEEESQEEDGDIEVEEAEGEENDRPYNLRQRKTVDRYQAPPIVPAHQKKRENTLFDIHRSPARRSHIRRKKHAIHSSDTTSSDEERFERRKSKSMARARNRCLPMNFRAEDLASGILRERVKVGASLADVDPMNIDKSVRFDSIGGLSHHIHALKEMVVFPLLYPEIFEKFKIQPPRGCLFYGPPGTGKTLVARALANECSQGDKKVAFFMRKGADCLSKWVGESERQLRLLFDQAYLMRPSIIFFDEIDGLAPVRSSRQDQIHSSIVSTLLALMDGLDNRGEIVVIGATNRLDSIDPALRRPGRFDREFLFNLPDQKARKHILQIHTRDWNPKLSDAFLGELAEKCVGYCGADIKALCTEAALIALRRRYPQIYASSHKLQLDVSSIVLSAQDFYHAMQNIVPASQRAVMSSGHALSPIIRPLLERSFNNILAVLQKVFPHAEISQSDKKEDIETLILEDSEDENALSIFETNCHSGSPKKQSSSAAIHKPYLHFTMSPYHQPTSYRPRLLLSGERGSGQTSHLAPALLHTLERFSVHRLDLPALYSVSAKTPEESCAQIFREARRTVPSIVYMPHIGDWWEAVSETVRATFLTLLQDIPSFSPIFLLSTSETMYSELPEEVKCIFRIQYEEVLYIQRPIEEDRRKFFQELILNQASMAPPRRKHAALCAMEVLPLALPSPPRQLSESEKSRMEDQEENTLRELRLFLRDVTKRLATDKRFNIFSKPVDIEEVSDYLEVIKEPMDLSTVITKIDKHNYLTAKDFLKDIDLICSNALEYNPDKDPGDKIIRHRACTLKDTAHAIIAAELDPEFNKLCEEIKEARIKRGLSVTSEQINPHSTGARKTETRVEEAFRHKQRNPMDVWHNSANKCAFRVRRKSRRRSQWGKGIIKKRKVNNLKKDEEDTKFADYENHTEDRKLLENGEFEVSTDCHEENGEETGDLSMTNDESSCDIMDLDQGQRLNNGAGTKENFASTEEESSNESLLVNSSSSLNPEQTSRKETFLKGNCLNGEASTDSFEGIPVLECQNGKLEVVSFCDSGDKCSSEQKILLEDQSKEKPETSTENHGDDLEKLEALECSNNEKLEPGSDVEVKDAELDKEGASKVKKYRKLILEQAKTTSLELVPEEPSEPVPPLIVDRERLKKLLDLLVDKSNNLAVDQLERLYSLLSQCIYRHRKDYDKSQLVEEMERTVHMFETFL

MV4-11 [13] = assay: Antiproliferative activity against human MV4-11 cells after 72 hrs by CCK8 or SRB assay; format: functional, cell-based
[14] = biological target: Transcription intermediary factor 1-alpha (Homo sapiens) (UniProt O15164); assay: Binding affinity to human partial length TRIM24 (P790 to P977 residues) expressed in Escherichia coli BL21 cells assessed as residual binding level at 1 uM measured after 1 hr by quantitative PCR based BROMOscan assay relative to control
Procedure, shortened: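 Bromodomain panel screen (32 bromodomains) run at 1 μM single concentration; primary binding reported as 'Percent Control', lower values meaning stronger interaction.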

MM1.S = assay: Antiproliferative activity against human MM1S cells after 72 hrs by CCK8 or SRB assay; format: functional, cell-based
Procedure, shortened: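 IC50 against MM.1S cell proliferation was taken as the mean of three independent experiments, each run in triplicate, reported with SEM.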

[15] = biological target: T1, Bromodomain-containing protein 4 (Homo sapiens, UniProt O60885); assay: Displacement of 5-FITC labelled (+)-JQ1 from His6-tagged human BRD4 bromodomain 1 expressed in Escherichia coli BL21(DE3) )-codon plus-RIL cells incubated for 4 hrs in dark condition by fluorescence anisotropy binding assay
NCI-H522 = assay: Antiproliferative activity against human NCI-H522 cells after 72 hrs by CCK8 or SRB assay; format: functional, cell-based
[16] = Half life in dog plasma at 3 mg/kg, po; format: ADME, organism-based, Canis lupus familiaris
MDA-MB-436 = assay: Antiproliferative activity against human MDA-MB-436 cells after 72 hrs by CCK8 or SRB assay; format: functional, cell-based
[17] = biological target: Tyrosine-protein kinase ABL1 (Homo sapiens) (UniProt P00519); assay: Inhibition of Abl (unknown origin) at 10 uM using poly (Glu, Tyr) 4:1 as substrate after 60 mins by ELISA
SW-620 = assay: Antiproliferative activity against human SW620 cells after 72 hrs by CCK8 or SRB assay; format: functional, cell-based
Hep 3B2 = assay: Antiproliferative activity against human Hep3B cells after 72 hrs by CCK8 or SRB assay; format: functional, cell-based
[18] = Half life in ICR mouse at 10 mg/kg, po administered via gavage measured after 0.25 to 24 hrs by UPLC/MS analysis; format: ADME, organism-based; details: in vivo; procedure, shortened: as §1
MV4-11 [19] = assay: Induction of apoptosis in human MV4-11 cells assessed as reduction in XIAP level after 24 hrs by Western blot analysis; format: functional, cell-based
[20] = Tmax in rat plasma at 10 mg/kg, po; format: ADME, organism-based
Procedure, shortened: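 Oral dosing in 1% DMSO/0.5% HPMC vehicle (dog 3 mg/kg; rat 10 mg/kg); plasma drug levels measured.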

[21] = Tmax in rat plasma at 50 mg/kg, po; format: ADME, organism-based
Procedure, shortened: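 Rats dosed orally at 50 mg/kg in 1% DMSO/0.5% HPMC; drug measured in plasma and brain.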

[22] = biological target: T1, Bromodomain-containing protein 4; assay: Inhibition of BRD4 bromodomain 1 (unknown origin)
Procedure, shortened: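 BRD4 BD1 (His6-tagged, E. coli BL21(DE3)-expressed, Ni-NTA purified) at 10 nM with 5 nM FITC-labelled (+)-JQ1 tracer; 50 mM HEPES pH 7.4, 150 mM NaCl, 0.5 mM CHAPS, DMSO 2‰ final; graded inhibitor; 4 h dark equilibration at room temperature; fluorescence anisotropy read (ex 485/em 530 nm). IC50 from two independent experiments in duplicate, mean ± SEM.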

SK-OV-3 = assay: Antiproliferative activity against human SKOV3 cells after 72 hrs by CCK8 or SRB assay; format: functional, cell-based
[23] = Half life in dog liver microsomes; format: ADME, Canis lupus familiaris, Microsome
[24] = Half life in mouse liver microsomes at 1 uM preincubated for 5 mins followed by NADPH addition and measured after 5 to 30 mins by LC/MS/MS analysis; format: ADME, Microsome; details: microsomes, 1 µM
[25] = biological target: Bromodomain-containing protein 3 (Homo sapiens) (UniProt Q15059); assay: Binding affinity to human partial length BRD3 bromodomain 2 (G306 to P416 residues) expressed in Escherichia coli BL21 cells assessed as residual binding level at 1 uM measured after 1 hr by quantitative PCR based BROMOscan assay relative to control; procedure, shortened: as §3

In the case of `Cc1ccc(-n2nc(C(=O)N3C[C@@H](C)N[C@@H](C)C3)nc2-c2ccc3c(c2)N(C2CCCC2)[C@H](C)C(=O)N3C)cc1`, the half-life [1] is reported as 3 h, the Drug uptake [2] is reported as “Active” and the AUC(0-t) [3] is reported as 747 ng·h/mL. For the same compound, the Activity [4] was 20 to 50%, the inhibition [5] was < 10% and the Cmax [6] was 4020 ng/mL. The AUC(0-t) [7] was 1220 ng·h/mL, the AUC(0-t) [8] was 3820 ng·h/mL and the Activity (Peregrin (Homo sapiens)) was 70 to 100%. For the same compound, the half-life [9] was 6.3 h, the bioavailability [10] was 34.3% and the AUC(0-inf) [11] was 1270 ng·h/mL. The Activity [12] was 70 to 100%, the Activity (MV4-11 [13]) was “Active” and the Activity [14] was 50 to 70%. The IC50 (MM1.S) was 2.3 nM, the IC50 [15] was 5.3 nM and the Activity (NCI-H522) was “Active”. For the same compound, the half-life [16] was 6.6 h, the Activity (MDA-MB-436) was “Active” and the inhibition [17] was “Active”. For the same compound, the Activity (SW-620) was “Active”, the Activity (Hep 3B2) was “Active” and the half-life [18] was 2.1 h. The Activity (MV4-11 [19]) was “Dose-dependent effect”, the Tmax [20] was 2.3 h and the Tmax [21] was 0.4 h. For the same compound, the inhibition [22] was “Active”, the Activity (SK-OV-3) was “Active” and the half-life [23] was 0.3 h. For the same compound, the t1/2 [24] was 3.22 h and the Activity [25] was < 5%.
